Laboratory results as given in paper PMC3404467 (Journal of Medicinal Chemistry, 2012).

Columns and labels:
[1] = biological target: human NPFF2 receptor (Homo sapiens, UniProt Q9Y5X5); assay: IP accumulation assay, wt hNPFF2R in COS-7 cells with chimeric G-protein; assay type: cell-based; settings: for functional behaviour at NPFF2R: IP accumulation assays, wt NPFF2R; for x-fold: wt hNPFF2R, EC50(compound)/EC50(NPFF at wt)
[2] = biological target: T1, hNPFF1R (Homo sapiens, UniProt Q9GZQ6); assay: IP accumulation assay, wt hNPFF1R in COS-7 cells with chimeric G-protein; assay type: cell-based; settings: for functional behaviour at NPFF1R: IP accumulation assays; for functional behaviour at NPFF1R / IP accumulation at NPFF1R: wt NPFF1R; for x-fold: wt hNPFF1R, EC50(compound)/EC50(endogenous ligand NPVF at wt); for IP accumulation at NPFF1R: at 10 μM
T1 sequence (Q9GZQ6 whole entry): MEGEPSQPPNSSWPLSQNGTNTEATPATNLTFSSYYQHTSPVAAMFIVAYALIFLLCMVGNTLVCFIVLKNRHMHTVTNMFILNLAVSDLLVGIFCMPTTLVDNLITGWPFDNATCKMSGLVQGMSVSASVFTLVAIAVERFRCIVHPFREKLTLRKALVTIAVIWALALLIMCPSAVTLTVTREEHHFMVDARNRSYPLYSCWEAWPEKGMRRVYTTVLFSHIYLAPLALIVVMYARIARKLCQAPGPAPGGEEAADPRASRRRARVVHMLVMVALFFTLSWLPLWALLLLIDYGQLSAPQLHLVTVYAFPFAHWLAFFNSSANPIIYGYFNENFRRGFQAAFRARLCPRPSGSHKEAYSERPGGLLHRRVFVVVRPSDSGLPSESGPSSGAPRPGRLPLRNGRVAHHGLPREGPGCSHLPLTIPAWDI

[3] = system: COS-7 cells; assay: Resazurin-based cell viability assay; set-up: species or system African Green Monkey; settings: 2 h incubation, at high compound concentrations
Procedure, shortened: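 COS-7 cells seeded 30,000/well, grown to subconfluency, exposed 2 h to varying concentrations in DMEM (4.5 g/L glucose, L-glutamine, 10% heat-inactivated FCS). Controls were 70% EtOH for 10 min and FCS medium. Cells were washed twice in serum-free medium, then given 10% resazurin in serum-free medium for 2 h at 37°C. Resorufin fluorescence was read at ex 550/em 595 nm. Two independent experiments, triplicates; IC50 derived.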

[4] = biological target: Y^7.35A_hNPFF2R (Homo sapiens, UniProt Q9Y5X5, Y417A); assay: IP accumulation assay, Y^7.35A mutant of hNPFF2R; assay type: cell-based; settings: Y^7.35A hNPFF2R; ratio to EC50 of NPFF at wt
Chain of Y^7.35A_hNPFF2R (Q9Y5X5 whole entry Y417A): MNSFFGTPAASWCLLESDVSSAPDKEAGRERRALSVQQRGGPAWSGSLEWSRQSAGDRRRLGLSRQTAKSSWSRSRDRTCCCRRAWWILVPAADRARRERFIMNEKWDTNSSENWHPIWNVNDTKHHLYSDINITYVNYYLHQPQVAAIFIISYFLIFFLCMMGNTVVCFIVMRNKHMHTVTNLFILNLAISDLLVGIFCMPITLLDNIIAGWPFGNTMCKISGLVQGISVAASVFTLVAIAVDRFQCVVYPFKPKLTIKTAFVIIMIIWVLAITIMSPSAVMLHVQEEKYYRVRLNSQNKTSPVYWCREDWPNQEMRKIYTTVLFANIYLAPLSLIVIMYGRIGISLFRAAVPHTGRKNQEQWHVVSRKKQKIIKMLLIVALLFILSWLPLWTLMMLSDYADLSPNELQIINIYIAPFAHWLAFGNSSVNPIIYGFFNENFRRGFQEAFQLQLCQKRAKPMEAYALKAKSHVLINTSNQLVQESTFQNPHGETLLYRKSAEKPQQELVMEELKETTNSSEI

[5] = biological target: T1, hNPFF1R; assay: Antagonism: NPVF concentration-response curves; assay type: cell-based; settings: against NPVF
[6] = system: hNPFF2R; settings: cited from earlier work
[7] = biological target: T1, hNPFF1R; settings: CHO-hNPFF1R cells, up to 10 μM; cited from earlier work
[8] = biological target: D^6.59A_hNPFF2R (Homo sapiens, UniProt Q9Y5X5, D400A); assay: IP accumulation assay, D^6.59A mutant of hNPFF2R; assay type: cell-based; settings: D^6.59A hNPFF2R; ratio to EC50 of NPFF at wt
Chain of D^6.59A_hNPFF2R (Q9Y5X5 whole entry D400A): as the sequence (Q9Y5X5 whole entry Y417A) above, with D400A, A417Y counted along it

[9] = biological target: Y^7.33A_hNPFF2R (Homo sapiens, UniProt Q9Y5X5, Y415A); assay: IP accumulation assay, Y^7.33A mutant of hNPFF2R; assay type: cell-based; settings: Y^7.33A hNPFF2R; ratio to EC50 of NPFF at wt
Chain of Y^7.33A_hNPFF2R (Q9Y5X5 whole entry Y415A): as the sequence (Q9Y5X5 whole entry Y417A) above, with Y415A, A417Y counted along it

[10] = biological target: Y^5.38A hNPFF2 receptor (Homo sapiens, UniProt Q9Y5X5, Y321A); assay: IP accumulation assay, Y^5.38A mutant of hNPFF2R; assay type: cell-based; settings: Y^5.38A hNPFF2R; ratio to EC50 of NPFF at wt
Chain of Y^5.38A hNPFF2 receptor (Q9Y5X5 whole entry Y321A): as the sequence (Q9Y5X5 whole entry Y417A) above, with Y321A, A417Y counted along it

[11] = rats, spinal nerve ligation; cited from earlier work

Chain of human NPFF2 receptor (Q9Y5X5 whole entry): as the sequence (Q9Y5X5 whole entry Y417A) above, with A417Y counted along it

functional behaviour at NPFF2R [1] | functional behaviour at NPFF1R [2] | EC50 [1] [nM] | x-fold [1] [fold] | x-fold [2] [fold] | x-fold [4] [fold] | IP accumulation at NPFF1R [2] | Schild plot slope [5] | x-fold [8] [fold] | x-fold [9] [fold] | x-fold [10] [fold] | Structure (SMILES) | cytotoxicity (relative cell viability) [3] | effect on stimulation of [^35S]GTPγS binding ([6]; hNPFF2R membranes, up to 100 μM) | right-shift of concentration-effect curves of NPFF ([6]; in the presence of high concentrations of RF9) | activity in cAMP accumulation assay [7] | antinociceptive effect on mechanical allodynia [11]
full agonists | partial agonists | – | – | – | – | – | – | – | – | – | N=C(N)N/N=C/c1ccc(Cl)c(C(F)(F)F)c1 [AC-099] | – | – | – | – | –
full agonists | full agonist | 1160 ± 638 | 977 | 3308 | 738 | – | – | – | – | – | N=C(N)N/N=C/c1ccc(-c2ccc(Br)cc2C(F)(F)F)o1 [AC-216] | cytotoxic effect | – | – | – | –
full agonists | partial agonists | – | 1291 | 310 | – | – | – | – | – | – | N=C(N)N/N=C/c1ccc(Br)c(Br)c1 [AC-093] | cytotoxic effect | – | – | – | –
partial agonist | competitive antagonist | – | 137 | – | 66 | no IP accumulation | 0.89 ± 0.05 | – | – | – | NC(N)=NCCC[C@@H](NC(=O)C(c1ccccc1)c1ccccc1)C(=O)NCc1ccc(O)cc1 [BIBP3226, (R)-N(2)-(diphenylacetyl)-N-[(4-hydroxyphenyl)-methyl]-argininamide, reference compound] | – | – | – | – | –
full agonists | competitive antagonism | – | 175 | – | 177 | no IP accumulation | 1.04 ± 0.19 | 5211 | 4901 | 1440 | N=C(N)N/N=C/C12CC3CC(CC(C3)C1)C2 [AC-970] | cytotoxic effect | – | – | – | reversing established mechanical allodynia

Structure (SMILES) | functional behaviour at NPFF2R [1] | functional behaviour at NPFF1R [2] | EC50 [1] [nM] | x-fold [1] [fold] | x-fold [2] [fold] | x-fold [4] [fold] | IP accumulation at NPFF1R [2] | Schild plot slope [5] | x-fold [8] [fold] | x-fold [9] [fold] | x-fold [10] [fold] | cytotoxicity (relative cell viability) [3] | effect on stimulation of [^35S]GTPγS binding ([6]; hNPFF2R membranes, up to 100 μM) | right-shift of concentration-effect curves of NPFF ([6]; in the presence of high concentrations of RF9) | activity in cAMP accumulation assay [7] | antinociceptive effect on mechanical allodynia [11]
N=C(N)NCCC[C@H](NC(=O)C12CC3CC(CC(C3)C1)C2)C(=O)N[C@@H](Cc1ccccc1)C(N)=O [RF9, 1-Adamantanecarbonyl-RF-NH2, reference compound] | agonistic activity | agonistic activity | – | 222 | 41 | 277 | – | – | – | – | – | – | no effect | ~ 160 fold | inactive | –
